EBNA-1 inh = EBNA-1 DNA-binding inhibitors, primary screen, biochemical, fluorescence polarization | inhibition, % at 14.8 µM | 300,000 compounds, 0.34% hits; in the data active = inhibition above about 28%
GPR7 antagonist = GPR7 receptor antagonists, primary screen, cell-based, fluorescence, single concentration. GPR7-expressing cells, fluorescence antagonist assay. inhibition, % at 4.4 µM. 290,000 compounds, 1.1% hits; in the data active = inhibition above about 16%, passing the limit was not always enough;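 also: cells stimulated with the agonist NPW; 0% = agonist with vehicle and 100% = vehicle without agonist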
Target sequence (P48145 whole entry, looked up): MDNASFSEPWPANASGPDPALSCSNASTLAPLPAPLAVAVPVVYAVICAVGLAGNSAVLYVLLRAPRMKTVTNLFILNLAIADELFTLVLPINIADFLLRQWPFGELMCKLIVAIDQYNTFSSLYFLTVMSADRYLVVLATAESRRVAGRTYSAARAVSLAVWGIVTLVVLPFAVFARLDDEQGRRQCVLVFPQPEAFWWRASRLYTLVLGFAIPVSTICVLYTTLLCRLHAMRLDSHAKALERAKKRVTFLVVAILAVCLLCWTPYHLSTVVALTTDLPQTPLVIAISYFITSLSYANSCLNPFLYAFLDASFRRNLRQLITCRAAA
NS3 helicase inh = inhibitors of HCV NS3 helicase, primary screen, biochemical, Cy5 molecular beacon fluorescence. NS3 helicase DNA unwinding. AID 1800, 2009. inhibition, % at 10.9 µM. 290,000 compounds, 0.56% hits;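 active = inhibition above the mean of all tested compounds plus 3 SD, set per campaign, cut at about 35% in these data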;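 also: 0% = DMSO wells and 100% = thioflavine S control wells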
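Measured by: Cy5 fluorescence, 0 and 60 min reads / Assay system: NS3 helicase fragment of HCV / Control set: low DMSO, high thioflavine S at 110 µM / Times: 1 h reaction at 25 °C, ATP-initiated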
DNA FID counter = compounds displacing fluorescent DNA intercalator, primary screen, artefact control for HCV NS3 helicase inhibitor project, biochemical, FID fluorescence | DNA fluorescent intercalator displacement | inhibition, % at 7.9 µM | 290,000 compounds, 0.17% hits | AID 1845, 2009; in the data active = inhibition above about 37%;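 also: 0% = vehicle and 100% = reference compound; higher means more ethidium bromide displaced from hairpin DNA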
ZTA counter = counter-screen for EBNA-1 inhibitors: inhibitors of Epstein-Barr virus ZTA; ZTA-DNA binding, fluorescence polarization; inhibition, % at 11 µM; 320,000 compounds, 0.15% hits; AID 2234; in the data active = inhibition above about 33%
Target sequence (P03206 whole entry, looked up): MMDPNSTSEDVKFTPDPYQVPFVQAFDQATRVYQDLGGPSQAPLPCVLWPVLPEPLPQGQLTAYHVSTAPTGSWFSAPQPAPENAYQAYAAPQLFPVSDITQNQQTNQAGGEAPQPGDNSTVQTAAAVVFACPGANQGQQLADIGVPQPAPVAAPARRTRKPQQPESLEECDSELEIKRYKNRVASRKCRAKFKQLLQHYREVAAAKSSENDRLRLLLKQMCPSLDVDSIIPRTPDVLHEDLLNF
GPR7 antag cf = GPR7 receptor antagonists, confirmation, cell-based, fluorescence, single concentration | shares compounds with GPR7 antagonist | 2,400 compounds, 52% hits | AID 1952, 2009 | inhibition, % at 4.4 µM | GPR7-expressing cells, calcium fluorescence antagonist mode; in the data active = inhibition above about 24%;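 also: stimulated with the GPR7 agonist NPW; 0% = agonist plus vehicle and 100% = vehicle alone without agonist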
MCHR1 antag = MCHR1 antagonists in cells, counter-screen for GPR7 antagonist project, cell-based, fluorescence, human; shares compounds with GPR7 antagonist; MCHR1-expressing cells, fluorescence antagonist assay; inhibition, % at 4.4 µM; 2,400 compounds, 62% hits; in the data active = inhibition above about 22%;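 also: 0% = vehicle with agonist and 100% = vehicle without agonist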
* hit, by the source's call; · = no result given; ! = not confirmed by another sample. Sampled rows, rich in hits. Any-hit rate of the full collection: about 2%.

SMILES	EBNA-1 inh	GPR7 antagonist	NS3 helicase inh	DNA FID counter	ZTA counter	GPR7 antag cf	MCHR1 antag
CCN(CC)S(=O)(=O)c1ccc2c(c1)nc(-c1ccccn1)n2C	-1	-3	-4	-19	2	·	·
O=C(c1noc2c1CSc1ccccc1-2)N1CCN(c2ccc(Cl)cc2)CC1	-8	-2	3	0	-5	·	·
Fc1ccc(NC(=S)NC2CCN(Cc3ccccc3)CC2)cc1	-2	4	-1	10	13	·	·
Oc1ccccc1-c1cc(C(F)(F)C(F)F)[nH]n1	13	6	-19	2	14	·	·
COc1cc(OC)cc(C(=O)N[C@H](C(=O)OCC(=O)Nc2ccc(F)c(F)c2)C(C)C)c1	1	21*	-4	-21	-4	34*	48*
CCOC(=O)c1c(C)n(-c2ccc(F)cc2)c2ccc(O)cc12	2	72*	2	-17	0	-4	-14
O=[N+]([O-])c1ccc(C2CC(c3ccccc3)=Nc3ccccc3S2)cc1 (stereo unspecified)	-2	18	-6	3	-16	-1	74*
CC1(C)OCC(C2CC(c3ccccc3)NS(=O)(=O)O2)O1 (stereo unspecified)	8	0	13	-6	16	·	·
O=P(Cc1cc(Br)cc(Br)c1OCCO)(c1ccccc1)c1ccccc1	2	33*	0	-32	-4	39*	20
Cc1ccc(SCC(=O)Nc2ccc(N3CCN(C)CC3)c(F)c2)c(C)c1	-5	38*	-72	39*	3	3	10
CCC(=O)c1ccc(OCC(=O)OC(C)C(=O)NCc2ccc3c(c2)OCO3)cc1 (stereo unspecified)	-9	·	·	·	-4	·	·
CC1(C)CC[C@@]23CC[C@]4(C)[C@@](OC2=O)(C3C1)[C@H]1O[C@H]1C1[C@@]2(C)CC[C@H](O)C(C)(C)C2CC[C@]14C (stereo partly specified)	4	·	·	·	4	·	·
CC1CCN(CCCNC(=O)CN2C(=O)CSc3ccc(S(=O)(=O)N4CCC(C)CC4)cc32)CC1	-10	26*	-13	45*	8	-5	-9
CN1CCC(NC(=O)c2cc(-c3cccc(Br)c3)nc3ccccc23)CC1	-7	42*	-10	36	8	37*	32*
COc1ccc(C)c2sc(N(CCN(C)C)C(=O)c3cccc(N4C(=O)CCC4=O)c3)nc12	2	·	·	·	17	·	·
COc1ccccc1CCNC(=O)C(=O)NCC1OCCN1S(=O)(=O)c1ccc(F)cc1 (stereo unspecified)	-11	28*	2	-20	1	-8	-6
COc1cc(/C=N/NC(=O)c2cc(-c3ccco3)nc3ccccc23)cc(OC)c1O	-11	-9	5	-18	3	·	·
O=C(c1cc[n+]([O-])cc1)N1CCc2c([nH]c3ccccc23)C1c1ccccc1Cl (stereo unspecified)	5	31*	-8	-40	8	12	7
NS(=O)(=O)c1ccc(CCNC(=O)COC(=O)C2CCC2)cc1	2	38*	7	-3	10	-3	-5
Cc1ccc(NC(=S)NC(=O)Cc2ccccc2)c(O)c1	·	29*	27	-18	·	42*	29*
CCCCN(C)CCCNC(=O)c1cn(CC)c2ccc(S(=O)(=O)N3CCc4ccccc4C3)cc2c1=O	-6	-15	-35	20	-10	·	·
COc1ccc(S(=O)(=O)N2CCN(CC(=O)Nc3cccc(OC)c3)CC2)cc1	-7	35*	-5	-28	2	25*	16
CCOC(=O)C1=C(COC(=O)c2ccc3ccccc3c2O)NC(=O)NC1C (stereo unspecified)	·	·	·	·	-1	·	·
Cc1ccc(C2CC(c3ccccc3C)n3nc(N)nc3N2)cc1 (stereo unspecified)	2	26*	-10	-26	14	12	3
CCOc1ccc([N+](=O)[O-])c(N)c1	-3	28*	12	2	-4	4	5
SMILES	EBNA-1 inh	GPR7 antagonist	NS3 helicase inh	DNA FID counter	ZTA counter	GPR7 antag cf	MCHR1 antag
CC(=O)NCCC(=O)Nc1ncc(S(=O)(=O)c2ccc([N+](=O)[O-])cc2)s1	2	·	·	·	-7	·	·
COc1ccccc1CNCC(c1ccccc1)c1ccccc1	-6	42*	-22	13	6	46*	34*
Cn1c(Cc2cccc3ccccc23)nnc1SCc1ccc([N+](=O)[O-])cc1	7	29*	-17	-20	-10	1	15
C=CCOc1c(Cl)cc(CNc2ccc(C)c(Cl)c2)cc1OC	-2	-2	-10	-3	7	·	·
Cc1ccc2c(c1)C(N1CCCC1=O)CC(c1ccco1)N2 (stereo unspecified)	-5	31*	26	-11	1	-3	-3
CN(CC(=O)Oc1ccc(-c2nnco2)cc1)S(=O)(=O)c1ccc(F)cc1	2	·	·	·	-6	·	·
Cc1ccc(NC(=O)CN(C)C(=O)C(C)OC(=O)c2ccccc2NCCO)cc1 (stereo unspecified)	-12	·	·	·	4	·	·
CN(C)C(=O)c1cc2cc([N+](=O)[O-])ccc2s1	-8	26*	5	1	-1	-13	12
Cc1nc(C)c(-c2ccc(SCC(=O)Nc3cccc(Cl)c3)nn2)s1	23	33*	-7	-16	6	48*	67*
Cc1nnc(NC(=O)C(C)Sc2nnc(-c3ccco3)n2C(C)C)s1 (stereo unspecified)	-3	-3	3	-30	-21	·	·
COc1cc2cncc(Cc3ccc(Cl)cc3)c2cc1OC	·	·	·	·	-19	·	·
CCn1c(CNc2ccc(Cl)cc2)nnc1SCc1ccc(C)cc1	-3	11	-7	-19	-10	·	·
CC(=O)c1ccc(C(=O)Nc2ccc3c(c2)C(=O)NC3=O)cc1	-1	22*	26	-9	-4	-11	6
CC1CN(C(=O)Cn2cc(S(=O)(=O)CC(=O)N3CCOCC3)c3ccccc32)CC(C)O1 (stereo unspecified)	3	-9	7	-9	5	·	·
O=C(c1ccc(C(F)(F)F)cc1)C1CCCN(Cc2cccn2-c2ncccn2)C1 (stereo unspecified)	2	8	-13	8	-3	·	·
Cc1ccc(NC(=O)Nc2ccc(F)cc2)cc1Cl	1	28*	4	4	-7	9	52*

High-throughput results (PubChem BioAssay)
